Measurements as given in paper PMC12138345 (RSC Advances, 2025).
Structures can show the parent of a compound that is named as a salt. Where two headings read alike, the source gives them in different places.

Experiments:
CtPilB = target: T1, CtPilB (Chloracidobacterium thermophilum, UniProt G2LDI3); assay: CtPilB ATPase malachite green assay; type: biochemical; conditions: for inhibition at 3 µM: read-out: % Inhib. 3 μM; for inhibition at 30 µM: read-out: % Inhib. 30 μM
T1 sequence (G2LDI3 140-614): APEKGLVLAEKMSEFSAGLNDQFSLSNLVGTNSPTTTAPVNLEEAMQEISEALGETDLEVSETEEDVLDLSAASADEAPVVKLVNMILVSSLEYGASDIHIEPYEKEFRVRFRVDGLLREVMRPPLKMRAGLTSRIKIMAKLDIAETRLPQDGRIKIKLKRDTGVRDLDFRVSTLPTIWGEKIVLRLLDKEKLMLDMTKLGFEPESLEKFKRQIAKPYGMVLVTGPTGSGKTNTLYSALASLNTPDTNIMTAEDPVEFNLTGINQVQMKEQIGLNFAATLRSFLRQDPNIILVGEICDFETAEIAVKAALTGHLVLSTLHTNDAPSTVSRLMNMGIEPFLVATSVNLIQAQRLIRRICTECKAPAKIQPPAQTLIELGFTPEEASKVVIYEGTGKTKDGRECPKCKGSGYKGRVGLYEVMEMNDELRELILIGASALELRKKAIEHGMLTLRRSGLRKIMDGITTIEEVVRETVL
Summary of the method: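 N-terminally truncated CtPilB hexamer (lacking residues 1–139, purified), 3.3 nM, with 1 mM ATP, 2% DMSO and test compound, 54 °C, 30 min. Quenched with 30% TCA; phosphate detected by malachite green/ammonium molybdate, absorbance at 620 nm, room temperature. Screen at 3 and 30 μM with benserazide as benchmark; IC50 from concentration–response fits.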

apyrase = assay: Apyrase ATPase selectivity assay; type: biochemical; conditions: varying concentrations up to 64 μM; 1 mM ATP, 37 °C, 30 min; p-value > 0.05
Summary of the method: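 Commercial apyrase (6.7 × 10−7 U μl−1) with 1 mM ATP in 20 mM MES, 50 mM NaCl, 5 mM CaCl2, 1 mM DTT, 2% DMSO, test compound up to 64 μM, 37 °C, 30 min. Stopped with 30% TCA; released phosphate measured by malachite green assay. Biological experiments run in duplicate; concentrations compared statistically.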

Compound	inhibition at 3 µM (CtPilB) [%]	inhibition at 30 µM (CtPilB) [%]	further results
N[C@H](CO)C(=O)N/N=C/c1cc(O)ccc1O (mixture of isomers) [8f, (R,E)-2-Amino-N′-(2,5-dihydroxybenzylidene)-3-hydroxypropanehydrazide hydrochloride]	40 ± 26	80 ± 16	–
N[C@H](CO)C(=O)NNCc1ccccc1O [7a, (R)-2-Amino-3-hydroxy-N′-(2-hydroxybenzyl)propanehydrazide hydrochloride]	–	32 ± 4	–
N[C@H](CO)C(=O)NNCc1cccc(O)c1O [7d, (R)-2-Amino-N′-(2,3-dihydroxybenzyl)-3-hydroxypropanehydrazide hydrochloride]	19 ± 12	78.2 ± 4	–
N[C@H](CO)C(=O)NNCc1ccc(O)cc1O [7e, (R)-2-Amino-N′-(2,4-dihydroxybenzyl)-3-hydroxypropanehydrazide hydrochloride]	–	40 ± 2	–
N[C@H](CO)C(=O)NNCc1cc(O)ccc1O [7f, (R)-2-Amino-N′-(2,5-dihydroxybenzyl)-3-hydroxypropanehydrazide hydrochloride]	–	45 ± 6	–
N[C@H](CO)C(=O)NNCc1c(O)cccc1O [7g, (R)-2-Amino-N′-(2,6-dihydroxybenzyl)-3-hydroxypropanehydrazide hydrochloride]	32 ± 12	74 ± 5	–
N[C@H](CO)C(=O)N/N=C/c1ccccc1O [8a, (R,E)-2-Amino-3-hydroxy-N′-(2-hydroxybenzylidene)propanehydrazide hydrochloride]	–	23 ± 21	–
N[C@H](CO)C(=O)N/N=C/c1cccc(O)c1 [8b, (R,E)-2-Amino-3-hydroxy-N′-(3-hydroxybenzylidene)propanehydrazide hydrochloride]	–	18 ± 9	–
N[C@H](CO)C(=O)N/N=C/c1ccc(O)cc1 [8c, (R,E)-2-Amino-3-hydroxy-N′-(4-hydroxybenzylidene)propanehydrazide hydrochloride]	–	2 ± 3	–
N[C@H](CO)C(=O)N/N=C/c1cccc(O)c1O [8d, (R,E)-2-Amino-N′-(2,3-dihydroxybenzylidene)-3-hydroxypropanehydrazide hydrochloride]	–	84 ± 4	–
N[C@H](CO)C(=O)N/N=C/c1ccc(O)cc1O [8e, (R,E)-2-Amino-N′-(2,4-dihydroxybenzylidene)-3-hydroxypropanehydrazide hydrochloride]	–	69 ± 10	–
N[C@H](CO)C(=O)N/N=C/c1c(O)cccc1O [8g, (R,E)-2-Amino-N′-(2,6-dihydroxybenzylidene)-3-hydroxypropanehydrazide hydrochloride]	65 ± 5	86 ± 3	IC50 (CtPilB; dose–response 0.01–50 μM, benserazide as control): 1320 nM
COc1cccc(O)c1/C=N/NC(=O)[C@H](N)CO [8h, (R,E)-2-Amino-3-hydroxy-N′-(2-hydroxy-6-methoxybenzylidene)propanehydrazide hydrochloride]	–	67 ± 4	–
N[C@H](CO)C(=O)N/N=C/c1ccc(O)c(O)c1 [8i, (R,E)-2-Amino-N′-(3,4-dihydroxybenzylidene)-3-hydroxypropanehydrazide hydrochloride]	–	14 ± 4	–
N[C@H](CO)C(=O)N/N=C/c1ccc(O)c(O)c1O [8j, (R,E)-2-Amino-3-hydroxy-N′-(2,3,4-trihydroxybenzylidene)propanehydrazide hydrochloride]	35 ± 9	84 ± 2	–
Cl.N[C@H](CO)C(=O)N/N=C/c1c(O)ccc(O)c1O [8k, (R,E)-2-Amino-3-hydroxy-N′-(2,3,6-trihydroxybenzylidene)propanehydrazide hydrochloride]	71 ± 4	91 ± 8	IC50 (CtPilB): 1060 nM; Inhibition of apyrase ATPase activity (apyrase): no significant difference
COc1ccc(/C=N/NC(=O)[C@H](N)CO)c(OC)c1OC.Cl [8l, (R,E)-2-Amino-3-hydroxy-N′-(2,3,4-trimethoxybenzylidene)propanehydrazide hydrochloride]	–	–	Activity against PilB (in words) (CtPilB; screen at 3 and 30 μM): essentially had no activity
NCC(=O)N/N=C/c1c(O)cccc1O [11a, (E)-2-Amino-N′-(2,6-dihydroxybenzylidene)acetohydrazide hydrochloride]	55 ± 8	92 ± 5	–
C[C@@H](N)C(=O)N/N=C/c1c(O)cccc1O [11b, (R,E)-2-amino-N′-(2,6-dihydroxybenzylidene)propanehydrazide hydrochloride]	26 ± 11	87 ± 4	–
Cl.N[C@H](CS)C(=O)N/N=C/c1c(O)cccc1O [11c, (S,E)-2-Amino-N′-(2,6-dihydroxybenzylidene)-3-mercaptopropanehydrazide hydrochloride]	90 ± 1	97 ± 11	IC50 (CtPilB): 580 nM; Potency relative to benserazide (CtPilB; ratio of IC50 values): 6 fold; Inhibition of apyrase ATPase activity (apyrase): no significant difference
NC(CO)C(=O)NNCc1ccc(O)c(O)c1O (stereo not shown) [Benserazide, reference compound]	34 ± 10	80 ± 8	IC50 (CtPilB): 3680 nM; Inhibition of apyrase ATPase activity (apyrase): no significant difference
NNC(=O)[C@@H](N)CO [compound 4, (S)-2-Amino-3-hydroxypropanehydrazide dihydrochloride]	–	27 ± 19	–
